According to ChEMBL document CHEMBL6121049, “Discovery of Orally Available Prodrugs of Itaconate and Derivatives” (J Med Chem, 2025):
The source made the active and inactive calls. The calls are words filed in the database; no cut-off is given here.

Assays:
[1] = Metabolic stability in mouse plasma assessed as compound remaining at 10 uM measured after 1 hrs by LC-MS analysis; type: ADME, cell-free
Method in brief: (§1)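 Prodrugs (10 μM) spiked into mouse or human plasma, shaken at 37 °C; samples at 0 and 60 min quenched in cold acetonitrile with losartan internal standard, centrifuged, diluted, run by LC-HRMS; % remaining from analyte/IS peak-area ratio.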

[2] = Chemical stability in pH 1.2 assessed as compound remaining at 10 uM measured after 1 hrs by LC-MS/MS analysis; type: physicochemical; conditions: buffer, pH 1.2, 1 h
Method in brief: (§2)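 Compounds incubated in buffers at pH 1.2, 4.5 or 7.4 at 37 °C for 1 h; prodrug disappearance followed by LC–MS/MS as % remaining.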

[3] = Metabolic stability in human plasma assessed as compound remaining at 10 uM measured after 1 hrs by LC-MS analysis; type: ADME, cell-free; method in brief: as §1
[4] = Permeability of the compound at pH 7.4 incubated for 4 hrs by PAMPA-GIT assay; type: ADME; conditions: pH 7.4, 4 h
Method in brief: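 PAMPA-GIT sandwich: acceptor filter coated with GIT-0 lipid; donor holds 10 μM compound in pH 7.4 buffer with 0.2% DMSO, acceptor pH 7.4 sink buffer; 4 h at room temperature; both compartments sampled by LC-MS/MS; effective permeability Pe calculated with membrane retention correction.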

[5] = Metabolic stability in mouse skin homogenate assessed as compound remaining at 10 uM measured after 1 hrs by LC-MS analysis; type: ADME, tissue-based, Skin of body; conditions: tissue homogenate
[6] = Chemical stability in pH 4.5 assessed as compound remaining at 10 uM measured after 1 hrs by LC-MS/MS analysis; type: physicochemical; conditions: buffer, pH 4.5, 1 h; method in brief: as §2
[7] = Metabolic stability in human skin homogenate assessed as compound remaining at 10 uM measured after 1 hrs by LC-MS analysis; type: ADME, tissue-based, Skin of body; conditions: tissue homogenate
[8] = Chemical stability in pH 7.4 assessed as compound remaining at 10 uM measured after 1 hrs by LC-MS/MS analysis; type: physicochemical; conditions: buffer, pH 7.4, 1 h; method in brief: as §2
[9] = Immunomodulatory activity in NHEK cells assessed as inhibition of IFN-gamma induced CXCL11 expression at 30 to 100 uM by TaqMan RTPCR analysis relative to control; type: functional, Homo sapiens; conditions: dose 30-100 µM
Method in brief: (§3)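 Primary human keratinocytes seeded, held overnight at 37 °C, 5% CO2, then stimulated with Poly(I:C) 50 μg/mL plus IFNγ 5 ng/mL, with or without prodrug at 1, 10, 30 or 100 μM; gene induction measured at 8 h.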

[10] = Prodrug conversion in C57BL6 mouse skin assessed as itaconic acid half life at 100 mg/kg, po measured after 24 hrs by LC-MS/MS analysis; type: ADME, organism-based, Skin of body; conditions: in vivo
Method in brief: (§4)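 C57BL6 mice, 25–30 g, 8.5 weeks old, given 100 mg/kg (IA or 4-MI equivalent) orally in 10% DMSO/80% PEG/10% HBS, freshly prepared; killed at 0.25–24 h, n = 3 per time point; acidified plasma and stabilized skin homogenates, methanol precipitation with internal standards, LC-MS/MS (orbitrap); PK parameters as mean ± SEM.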

[11] = Prodrug conversion in C57BL6 mouse plasma assessed as itaconic acid Cmax at 100 mg/kg, po measured after 24 hrs by LC-MS/MS analysis; type: ADME, organism-based; conditions: in vivo; method in brief: as §4
[12] = Cytotoxicity against NHEK cells assessed as cell viability at 100 uM measured after 8 hrs by CellTiter-Glo assay relative to control; type: toxicity, cell-based; conditions: human
Method in brief: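 Primary normal human epidermal keratinocytes, expanded and seeded, exposed to 1, 10, 30 or 100 μM for 8 h; viability by CellTiter-Glo luminescence as % viable.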

[13] = Prodrug conversion in C57BL6 mouse skin assessed as itaconic acid AUC (0 to t) at 100 mg/kg, po measured after 24 hrs by LC-MS/MS analysis; type: ADME, organism-based, Skin of body; conditions: in vivo
[14] = Prodrug conversion in C57BL6 mouse skin assessed as itaconic acid Tmax at 100 mg/kg, po measured after 24 hrs by LC-MS/MS analysis; type: ADME, organism-based, Skin of body; conditions: in vivo; method in brief: as §4
[15] = Prodrug conversion in C57BL6 mouse plasma assessed as itaconic acid Tmax at 100 mg/kg, po measured after 24 hrs by LC-MS/MS analysis; type: ADME, organism-based; conditions: in vivo; method in brief: as §4
[16] = Immunomodulatory activity in NHEK cells assessed as inhibition of Poly(I:C)/IFN-gamma induced IL-1 beta expression at >= 10 uM by TaqMan RTPCR analysis relative to control; type: functional, Homo sapiens; design: scale not given: the % may be the effect or the level left; method in brief: as §3
[17] = Prodrug conversion in C57BL6 mouse plasma assessed as itaconic acid AUC (0 to t) at 100 mg/kg, po measured after 24 hrs by LC-MS/MS analysis; type: ADME, organism-based; conditions: in vivo
[18] = Prodrug conversion in C57BL6 mouse skin assessed as itaconic acid Cmax at 100 mg/kg, po measured after 24 hrs by LC-MS/MS analysis; type: ADME, organism-based, Skin of body; conditions: in vivo; method in brief: as §4
[19] = Prodrug conversion in C57BL6 mouse plasma assessed as itaconic acid half life at 100 mg/kg, po measured after 24 hrs by LC-MS/MS analysis; type: ADME, organism-based; conditions: in vivo; method in brief: as §4
[20] = Immunomodulatory activity in NHEK cells assessed as inhibition of IL-6 mRNA expression at 100 uM preincubated for 2 days and measured after 24 hrs by TaqMan RTPCR analysis; type: functional; conditions: Homo sapiens, 48 h, time 2 day
NHEK [21] = test: Effect on TLR3 mRNA expression in NHEK cells at 500 uM preincubated for 2 days and measured after 24 hrs by TaqMan RTPCR analysis; type: functional, cell-based; conditions: Homo sapiens, time 2.0 day
NHEK [22] = test: Effect on IL-6 expression in NHEK cells at 500 uM preincubated for 2 days and measured after 24 hrs by TaqMan RTPCR analysis; type: functional, cell-based; conditions: Homo sapiens, time 2.0 day
[23] = Immunomodulatory activity in NHEK cells assessed as inhibition of IFN-gamma induced CXCL10 expression at 100 uM by TaqMan RTPCR analysis relative to control; type: functional; conditions: Homo sapiens; method in brief: as §3
NHEK [24] = test: Immunomodulatory activity in NHEK cells assessed as inhibition of Poly(I:C)/IFN-gamma induced IL-1 beta expression at 100 uM by TaqMan RTPCR analysis; type: functional, cell-based; conditions: Homo sapiens; method in brief: as §3
[25] = Immunomodulatory activity in NHEK cells assessed as inhibition of IFN-gamma induced CXCL11 expression at 100 uM by TaqMan RTPCR analysis relative to control; type: functional; conditions: Homo sapiens; method in brief: as §3

SMILES | Stability [1] [%] | Stability [2] [%] | Stability [3] [%] | permeability [4] | Stability [5] [%] | Stability [6] [%] | Stability [7] [%] | Stability [8] [%] | also measured
C=C(CC(=O)OCOC(=O)C(C)(C)C)C(=O)O | 3 | 100 | 83 | 0.08 10^-6 cm/s | 14 | 74 | 40 | 22 | –
C=C(CC(=O)OCCCOCCCCCCCCCCCCCCCC)C(=O)O | 92 | 91 | 68 | 3.2 10^-6 cm/s | 100 | 90 | 87 | 65 | –
C=C(CC(=O)OCOC(=O)OC(C)C)C(=O)OCOC(=O)OC(C)C | 0 | 104 | 0 | 35.9 10^-6 cm/s | 2.5 | – | 1.1 | 47 | inhibition (INH) [9]: >50%; t1/2 [10]: 3.32 h; Cmax [11]: 83.8 µM; Activity [12]: > 80%; AUCt [13]: 173 nmol·h/g; Tmax [14]: 1 h; Tmax [15]: 0.25 h; Activity [16]: >50%; AUCt [17]: 108 µM·h; Cmax [18]: 65.9 nmol/g; t1/2 [19]: 1.42 h; inhibition at 100 µM [20]: > 90%
C=C(CC(=O)OCc1oc(=O)oc1C)C(=O)OC | 0 | 100 | 0 | 16.3 10^-6 cm/s | 0 | 97 | 56 | 69 | –
C=C(CC(=O)OC)C(=O)OCCCOCCCCCCCCCCCCCCCC | 44 | 103 | 32 | – | 67 | 108 | 94 | 75 | –
C=C(CC(=O)OCOC(=O)OC(C)C)C(=O)O | 0 | 104 | 53 | – | 4.9 | 79 | 29 | 44 | –
C=C(CC(=O)OCc1oc(=O)oc1C)C(=O)O | 20 | 109 | 0 | – | 74 | 88 | 93 | 0 | –
C=C(CC(=O)O)C(=O)O | – | – | – | – | – | – | – | – | Activity (NHEK [21]): inactive; Activity (NHEK [22]): inactive
C=C(CC(=O)OCOC(=O)C(C)(C)C)C(=O)OCOC(=O)C(C)(C)C | 0 | 106 | 0 | 35.8 10^-6 cm/s | 0 | 92 | 0 | 104 | –
C=C(CC(=O)OCc1oc(=O)oc1C)C(=O)OCc1oc(=O)oc1C | 0 | 102 | 0 | 17 10^-6 cm/s | 0 | 91 | 30 | 91 | –
C=C(CC(=O)OC)C(=O)OCc1oc(=O)oc1C | 0 | 98 | 0 | 15.4 10^-6 cm/s | 16 | 87 | 76 | 99 | –
C=C(CC(=O)OC)C(=O)O | – | – | – | – | – | – | – | – | Activity (NHEK [21]): inactive; Activity (NHEK [22]): inactive
C=C(CC(=O)OCCCOCCCCCCCCCCCCCCCC)C(=O)OC | 89 | 109 | 90 | – | 61 | 98 | 101 | 97 | –
C=C(CC(=O)OC)C(=O)OCOC(=O)C(C)(C)C | 0 | 99 | 0 | 33.2 10^-6 cm/s | 5.3 | 109 | 15 | 94 | –
C=C(CC(=O)OCOC(=O)C(C)(C)C)C(=O)OC | 0 | 101 | 0 | 35.2 10^-6 cm/s | 0 | 104 | 9.4 | 86 | –
C=C(CC(=O)OCOC(=O)OC(C)C)C(=O)OC | 0 | 98 | 0 | 29.3 10^-6 cm/s | 0 | 94 | 0 | 63 | inhibition at 100 µM [23]: < 50%; Activity [12]: > 80%; Activity (NHEK [24]): Active; inhibition at 100 µM [25]: < 50%
